# The list is not random: actives were taken first. Their share in the collection is about 2.6%.
# Platelet DG rel: modulates dense granule release in human platelets | actives 0.22% (n = 300,000) | inhibition, %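 (compounds screened at 7.5 µM in platelet-rich plasma)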 | AID 1663 | human platelet-rich plasma, SFLLRN dense granule ATP release, luminescence;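 active = mean replicate score, as percent of positive control, at or above 50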
# TAAR1 antag: human TAAR1 antagonism; Q96RJ0; CHO RD-HGA16 TAAR1, Fluo-8 calcium fluorescence, antagonist; inhibition, % at 3 µM; actives 1.5% (n = 360,000);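 active = inhibition above a per-plate cutoff, the mean inhibition of test compounds on that plate plus 3 SD, cut at about 49% in these data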
#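 Material: CHO RD-HGA16 cells bearing hTAAR1; compound dosing: one-point dosing, 3 µM nominal final; schedule: dye loading 75 min at 37 °C, then 30 min room temperature; measured by: calcium fluorescence with Fluo-8; control set: vehicle and agonist controls; replication: n of 1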
# Rce1 inh: inhibitors of yeast Ras-converting enzyme | Q03530 | calls only | yeast membranes, quenched prenylated peptide cleavage fluorescence | actives 0.27% (n = 290,000);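 active = fall in fluorescence gain of 50% or more versus controls, with final raw signal at or below 3038400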
# TAAR1 ag: agonists of human TAAR1 | CHO RD-HGA16 TAAR1, Fluo-8 calcium fluorescence; vehicle wells 0%, saturating PEA agonist 100% | activation, % at 3 µM | actives 0.99% (n = 360,000) | AID 624467;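 active = activation above the mean activation of all test compounds in the run plus 3 SD, cut at about 38% in these data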
#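 Assay system – CHO-derived RD-HGA16 cells with stable Gα16 and human TAAR1 · Compound dosing – one-point dosing at 3 µM (nominal) · Incubation – 17-24 h seeding, 75 min 37 °C dye, 30 min RT · Measured by – kinetic Fluo-8 calcium fluorescence · Control set – DMSO vehicle as 0%, PEA at EC100 as 100% · Repeats – single well for each compound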
# VLA-4 inh: inhibition in a human VLA-4 binding assay. actives 0.2% (n = 330,000). inhibition, % (about 7 µM as worked out from the volumes in the protocol). P13612. AID 2557. VLA-4 expressing cells, ligand binding flow cytometry; in the data active = inhibition above about 50%
# Numbers stand for hits; . = inactive; / = no result shown; + = active, no number.
SMILES,Platelet DG rel,TAAR1 antag,Rce1 inh,TAAR1 ag,VLA-4 inh
Cc1cc(C(=O)NCc2ccco2)c2ccccc2n1,.,.,.,.,.
N#CN1CCC(NS(=O)(=O)c2ccc(C(F)(F)F)cc2)C1 (centres undefined),/,.,/,.,.
COCCCNC(=S)N1CCN(c2nc(-c3ccc(Cl)cc3)cs2)CC1,/,62,/,.,/
O=C(Nc1ccc(Nc2ccccc2)cc1)c1ccc(Cl)c([N+](=O)[O-])c1,.,51,.,.,.
COc1ccc(-c2cc(C(=O)OC3CCOC3=O)c3ccccc3n2)cc1 (centres undefined),.,53,.,.,.
COc1ccc(N2CCN(c3nccs3)CC2)cc1,.,.,/,.,.
Cc1cc(C(=O)N[C@@H](c2ccccc2)[C@]2(C)C[C@H]2[C@@H](C)C(=O)Nc2ccc3ccccc3c2)no1,.,.,.,.,.
COc1cccc(N2CCN(CC(=O)Nc3ccccc3C(=O)NCCc3ccccc3)CC2)c1,/,52.6,/,.,.
COc1ccc2sc(N(CCCN(C)C)C(=O)c3ccc(S(=O)(=O)N4CCc5ccccc5C4)cc3)nc2c1,.,.,.,40,.
O=C(COC(=O)c1cccc(OC(F)F)c1)Nc1cccc(S(=O)(=O)N2CCCC2)c1,/,.,/,.,.
CCOc1cc(CNCCO)cc(Br)c1OCc1ccccc1Cl,.,.,.,46.5,.
CCn1nnnc1NC(=O)c1cc(Cl)c(OC)c(Cl)c1,/,.,.,.,52
COc1ccccc1NC(=O)COC(=O)c1c[nH]c2ccccc12,/,49.5,/,.,.
Cc1cccc(C(=O)NNC(=O)c2ccccc2)c1,.,.,.,.,.
CSc1ccc(S(=O)(=O)N2CCC(C(=O)NC3CC3)CC2)cc1,.,.,.,.,.
Cc1sc(NC(=O)CSc2nnc3scc(-c4ccccc4)n23)c(C#N)c1C,.,.,.,.,.
COc1ccccc1NC(=O)c1cc(-c2ccc(OC)c(OC)c2)nc2ccccc12,.,55.3,.,.,/
CCCCn1nnnc1C(c1cccc2ccccc12)N1CCN(C/C=C/c2ccccc2)CC1 (centres undefined),/,.,/,.,/
COc1ccc(S(=O)(=O)N2CCC(C(=O)NCCC(=O)NCc3cccnc3)CC2)cc1,/,.,/,.,/
O=C(COc1ccccc1-c1ccccc1)Nc1ccc(S(=O)(=O)NCc2ccco2)cc1,.,61,.,.,.
O=C(O)CSCC(=O)Nc1ccc(-c2nc3ccccc3s2)cc1,.,.,+,.,.
CN(c1cccc(NC(=O)CN(c2ccc(Cl)c(Cl)c2)S(=O)(=O)c2ccccc2)c1)S(C)(=O)=O,.,57,.,.,.
CC1(c2ccccc2)NC(=O)N(CC(=O)Nc2ccc(N3CCOCC3)cc2)C1=O (centres undefined),/,.,/,.,.
COc1cc(C(=O)Nc2cc(S(=O)(=O)N3CCOCC3)ccc2N2CCOCC2)ccc1OC(F)F,/,.,/,.,/
Cc1c2c(n3c(nc4ccccc43)c1C#N)N(CCN(C)C)CC2,.,.,.,.,.
SMILES,Platelet DG rel,TAAR1 antag,Rce1 inh,TAAR1 ag,VLA-4 inh
Cc1c(C(=O)N2CCOCC2)sc(NC(=O)CCl)c1C#N,.,.,.,.,.
O=C(CN1CCN(c2ccc(O)cc2)CC1)Nc1ccccc1C(=O)NCCc1ccccc1,/,63.1,/,.,.
O=[N+]([O-])c1ccc(-c2nc(-c3cccs3)c(-c3cccs3)[nH]2)cc1,.,60.8,.,.,.
O=C(N/N=C/c1ccncc1)c1cccc(NC(=O)c2ccc(Cl)cc2)c1,.,.,.,.,.
CC1(C(=O)NS(=O)(=O)c2cccc(Cl)c2)CCN1C(=O)COc1ccc(Cl)cc1 (centres undefined),/,.,/,.,/
O=S(=O)(NCc1ccccc1)c1ccc(NC(=S)NCc2ccco2)cc1,.,53,.,41,.
Cc1ccc(N(O)C(=O)NCCCCNC(=O)N(O)c2ccc(C)cc2)cc1,.,.,.,.,.
COc1ccc(NS(=O)(=O)c2cc(NC(=O)c3cncc(Br)c3)ccc2OC)cc1,/,50,/,.,.
CC1C(=O)N2CCCc3cc(S(=O)(=O)Nc4ccccc4F)cc1c32 (centres undefined),.,.,.,.,.
